This passage reports half-life and Ratio results from ChEMBL document CHEMBL3351998, “Discovery of potent and specific dihydroisoxazole inhibitors of human transglutaminase 2” (J Med Chem, 2014).

Bounds are passed on as bounds.

Data set [1] is described as follows: Half life in CD-1 mouse at 50 mg/kg, po. It counts as ADME, organism-based. Set-up: dose 50 mg/kg, route oral. The conditions noted are these: in vivo. The essentials:
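Male CD-1 mice (6−8 weeks, cohorts of five) fasted ~6 h, then gavaged (10 μL/g) with inhibitor mixtures at 50 mg/kg each compound. Vehicle: 25 mg/mL per compound in 1 M HCl/10% Tween-80/25% ethanol, diluted 5-fold into 0.94% methylcellulose in 250 mM trisodium citrate. Blood sampled at 5, 20 (saphenous) and 60 min (cardiac). Plasma quantified by LC-MS (ESI-QTOF) against standard curves.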

In data set [2] the target is T1, Protein-glutamine gamma-glutamyltransferase E (Homo sapiens) (UniProt Q08188).
T1 sequence (whole entry): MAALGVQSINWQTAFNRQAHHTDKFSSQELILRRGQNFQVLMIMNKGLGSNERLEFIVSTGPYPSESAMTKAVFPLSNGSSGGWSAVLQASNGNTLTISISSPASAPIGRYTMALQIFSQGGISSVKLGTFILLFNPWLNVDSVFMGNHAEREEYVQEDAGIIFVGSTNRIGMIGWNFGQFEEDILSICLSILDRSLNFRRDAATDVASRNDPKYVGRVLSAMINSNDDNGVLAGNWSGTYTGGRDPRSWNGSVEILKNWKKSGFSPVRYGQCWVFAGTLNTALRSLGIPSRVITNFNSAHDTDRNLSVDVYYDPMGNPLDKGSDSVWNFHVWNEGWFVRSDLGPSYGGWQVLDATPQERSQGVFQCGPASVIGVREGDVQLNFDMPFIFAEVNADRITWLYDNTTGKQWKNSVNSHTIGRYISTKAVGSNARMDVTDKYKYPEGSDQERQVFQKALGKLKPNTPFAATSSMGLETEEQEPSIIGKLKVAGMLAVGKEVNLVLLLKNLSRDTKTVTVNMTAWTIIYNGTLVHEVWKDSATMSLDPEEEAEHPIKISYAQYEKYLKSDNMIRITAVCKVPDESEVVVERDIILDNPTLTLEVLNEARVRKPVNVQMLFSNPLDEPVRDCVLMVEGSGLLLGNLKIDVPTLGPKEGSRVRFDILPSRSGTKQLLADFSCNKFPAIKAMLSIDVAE
Briefly: Inhibition of human transglutaminase 3 using ((benzyloxy)carbonyl)-L-glutaminyl-L-serine peptide substrate assessed as Kinh/Ki ratio by GDH coupled assay. In a few lines: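 His-tagged human TG3 activated by cathepsin L (1 μg per 25 μg TG3, MES pH 6.0, 30 min), then quenched with 50 μM E64 for 10 min. Final TG3 ~0.43 μM in 200 mM MOPS pH 7.2, 5 mM CaCl2, 10 mM α-ketoglutarate, 300 μM NADH, 36 U/mL GDH. Z-Gln-Ser at 20/40 mM. Enzyme pre-equilibrated 30 min before inhibitors (typically 100/33.3/11.1/3.7 μM) were added. A340 curves fitted; kinh/Ki from irreversible model.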

Data set [3] concerns the target T2, Protein-glutamine gamma-glutamyltransferase 2 (Mus musculus) (UniProt P21981).
T2 sequence (whole entry): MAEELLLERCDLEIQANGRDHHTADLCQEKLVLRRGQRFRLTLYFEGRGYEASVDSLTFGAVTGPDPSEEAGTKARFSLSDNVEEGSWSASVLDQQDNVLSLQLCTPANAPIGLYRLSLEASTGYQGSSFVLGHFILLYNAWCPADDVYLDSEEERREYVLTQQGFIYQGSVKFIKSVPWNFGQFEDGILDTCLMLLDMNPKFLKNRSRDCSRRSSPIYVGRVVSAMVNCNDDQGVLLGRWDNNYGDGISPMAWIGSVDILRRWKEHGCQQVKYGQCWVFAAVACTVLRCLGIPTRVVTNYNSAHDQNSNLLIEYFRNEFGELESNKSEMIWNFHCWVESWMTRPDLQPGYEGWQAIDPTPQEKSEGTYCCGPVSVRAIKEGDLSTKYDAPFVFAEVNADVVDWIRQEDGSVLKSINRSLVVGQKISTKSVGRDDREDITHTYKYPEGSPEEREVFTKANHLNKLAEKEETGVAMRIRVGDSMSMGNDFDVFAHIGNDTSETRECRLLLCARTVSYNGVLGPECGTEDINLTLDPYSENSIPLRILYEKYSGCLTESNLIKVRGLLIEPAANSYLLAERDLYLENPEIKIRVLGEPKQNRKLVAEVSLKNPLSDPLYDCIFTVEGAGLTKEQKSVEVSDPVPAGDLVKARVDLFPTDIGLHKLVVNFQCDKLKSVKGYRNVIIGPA
Briefly: Inhibition of mouse transglutaminase 2 using ((benzyloxy)carbony l)-L-glutaminylglycine peptide substrate assessed as Kinh/Ki ratio by GDH coupled assay. The essentials: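 Human TG2 (V224G variant) or codon-optimized murine TG2, E. coli-expressed, final ~0.34 and 0.22 μM respectively. Buffer: 200 mM MOPS pH 7.2, 5 mM CaCl2, 10 mM α-ketoglutarate, 300 μM NADH, 36 U/mL bovine GDH. Z-Gln-Gly at 10/20 mM. Inhibitors typically at 100/33.3/11.1/3.7 μM, 1% DMSO, added after ≥5 min pre-equilibration. A340 progress curves fitted to exponential decay; kinh/Ki from irreversible inhibition model.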

In the case of `O=C(N[C@@H]1C[C@@H](C(=O)NC[C@@H]2CC(Br)=NO2)N(C(=O)OCc2cnc3ccccc3c2)C1)c1cccnc1`, in data set [1], the half-life was found to be 15 min. Besides, the Ratio in data set [2] is less than 1; in data set [3], 0.68.

For `O=C(N[C@@H]1C[C@@H](C(=O)NC[C@@H]2CC(Br)=NO2)N(C(=O)OCc2cnc3ccccc3c2)C1)c1ccc(O)cc1`, in data set [1], the half-life stood at 15 min. In addition, the figures for the Ratio in data set [2] and in data set [3] were less than 1 and 1.3, respectively.

In data set [1], `O=C(NC[C@@H]1CC(Br)=NO1)[C@@H]1CCCN1C(=O)OCc1cnc2ccccc2c1` came in with a half-life of 15 min. Further, the results for the Ratio in data set [2] and in data set [3] were less than 1 and 0.5, respectively.

`O=C(NC[C@@H]1CC(Br)=NO1)[C@@H]1C[C@@H](c2ccc(O)cc2)CN1C(=O)OCc1cnc2ccccc2c1` yielded a half-life in data set [1] of 15 min. Moreover, the Ratio was less than 1 in data set [2] and 1.4 in data set [3].

For the compound `O=C(NC[C@@H]1CC(Br)=NO1)[C@@H]1C[C@@H](c2ccccc2)CN1C(=O)OCc1cnc2ccccc2c1`, the half-life in data set [1] was 15 min. Moreover, the figures for the Ratio in data set [2] and in data set [3] were less than 1 and 1.5, respectively.

Take `O=C(NC[C@@H]1CC(Br)=NO1)[C@@H]1C[C@@H](O)CN1C(=O)OCc1cnc2ccccc2c1`: the half-life in data set [1] is 15 min. Further, the Ratio in data set [2] was less than 1; in data set [3], 0.5.

`O=C(NC[C@@H]1CC(Br)=NO1)[C@@H]1C[C@@H](OCc2ccccc2)CN1C(=O)OCc1cnc2ccccc2c1` displayed a half-life in data set [1] of 15 min. Also, the Ratio is less than 1 in data set [2] and 0.5 in data set [3].

As for `O=C(NC[C@@H]1CC(Br)=NO1)[C@@H]1C[C@H](F)CN1C(=O)OCc1cnc2ccccc2c1`, in data set [1], the half-life turned out to be 15 min. The Ratio in data set [2] is less than 1; in data set [3], 0.43.

The half-life is the time needed for the level to fall by half in the phase considered.
